Assay results as given in ChEMBL document CHEMBL1122792, “Synthesis and biological evaluation of radiolabeled beta-ruthenocenylalanine” (J Med Chem, 1984).

Assays:
[1] = tested on: Mus musculus; experiment: Distribution of Radioactivity in kidneys of CD-1 Mice by intravenous administration of compound after 1 hr expressed as dose/gram; format: ADME, organism-based, Kidney; settings: in vivo
Outline: (§1)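 Female CD-1 mice, 7 1/2 weeks old (25-29 g), fed and watered ad libitum. Agent given in physiological saline, pH adjusted to 7.4 and filtered, by lateral tail vein injection under ether anesthesia. Tissues collected at 5 min, 1 h, 4 h and 1 day. Injectate samples counted as standard; results as mean % injected dose/g with range.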

[2] = tested on: Mus musculus; experiment: Distribution of Radioactivity in kidneys of CD-1 Mice by intravenous administration of compound after 5 minutes expressed as dose/gram; format: ADME, organism-based, Kidney; settings: in vivo; outline: as §1
[3] = tested on: Mus musculus; experiment: Distribution of Radioactivity in liver of CD-1 Mice […] by intravenous administration of compound after 5 minutes expressed as dose/gram; format: ADME, organism-based; settings: in vivo; outline: as §1
[4] = tested on: Mus musculus; experiment: Distribution of Radioactivity in liver of CD-1 Mice by intravenous administration of compound after 1 day expressed as dose/gram; format: ADME, organism-based; settings: in vivo, 24 h; outline: as §1
[5] = tested on: Mus musculus; experiment: Distribution of Radioactivity in liver of CD-1 Mice by intravenous administration of compound after 1 hr expressed as dose/gram; format: ADME, organism-based; settings: in vivo; outline: as §1
[6] = tested on: Mus musculus; experiment: Distribution of Radioactivity in liver of CD-1 Mice by intravenous administration of compound after 4 hour expressed as dose/gram; format: ADME, organism-based; settings: in vivo; outline: as §1
[7] = tested on: Mus musculus; experiment: Distribution of Radioactivity in lungs of CD-1 Mice by intravenous administration of compound after 1 day expressed as dose/gram; format: ADME, organism-based, Lung; settings: in vivo, 24 h; outline: as §1
[8] = tested on: Mus musculus; experiment: Distribution of Radioactivity in lungs of CD-1 Mice by intravenous administration of compound after 1 hr expressed as dose/gram; format: ADME, organism-based, Lung; settings: in vivo; outline: as §1
[9] = tested on: Mus musculus; experiment: Distribution of Radioactivity in lungs of CD-1 Mice by intravenous administration of compound after 4 hour expressed as dose/gram; format: ADME, organism-based, Lung; settings: in vivo; outline: as §1
[10] = tested on: Mus musculus; experiment: Distribution of Radioactivity in lungs of CD-1 Mice by intravenous administration of compound after 5 minutes expressed as dose/gram; format: ADME, organism-based, Lung; settings: in vivo; outline: as §1
[11] = tested on: Mus musculus; experiment: Distribution of Radioactivity in pancreas of CD-1 Mice by intravenous administration of compound after 1 day expressed as dose/gram; format: ADME, organism-based; settings: in vivo, 24 h; outline: as §1
[12] = tested on: Mus musculus; experiment: Distribution of Radioactivity in pancreas of CD-1 Mice by intravenous administration of compound after 1 hr expressed as dose/gram; format: ADME, organism-based; settings: in vivo; outline: as §1
[13] = tested on: Mus musculus; experiment: Distribution of Radioactivity in pancreas of CD-1 Mice by intravenous administration of compound after 5 minutes expressed as dose/gram; format: ADME, organism-based; settings: in vivo; outline: as §1
[14] = tested on: Mus musculus; experiment: Distribution of Radioactivity in small intestine of CD-1 Mice by intravenous administration of compound after 1 hr expressed as dose/gram; format: ADME, organism-based; settings: in vivo; outline: as §1
[15] = tested on: Mus musculus; experiment: Distribution of Radioactivity in small intestine of CD-1 Mice by intravenous administration of compound after 4 hr expressed as dose/gram; format: ADME, organism-based; settings: in vivo
Outline: (§2)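 Female CD-1 mice, 7 1/2 weeks old (25-29 g), fed and watered ad libitum. Radiotracer in physiological saline, pH 7.4, filtered, injected via lateral tail vein under ether anesthesia. Tissues taken at 5 min, 1 h, 4 h or 1 day. Percent injected dose per gram calculated against assayed samples of the injected solution; mean with range reported.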

[16] = tested on: Mus musculus; experiment: Distribution of Radioactivity in small intestine of CD-1 Mice by intravenous administration of compound after 5 minutes expressed as dose/gram; format: ADME, organism-based; settings: in vivo; outline: as §2
[17] = tested on: Mus musculus; experiment: Distribution of Radioactivity in stomach of CD-1 Mice by intravenous administration of compound after 4 hr expressed as dose/gram; format: ADME, organism-based; settings: in vivo; outline: as §2
[18] = tested on: Mus musculus; experiment: Distribution of Radioactivity in thymus of CD-1 Mice by intravenous administration of compound after 1 day expressed as dose/gram; format: ADME, organism-based; settings: in vivo, 24 h; outline: as §2
[19] = tested on: Mus musculus; experiment: Distribution of Radioactivity in thymus of CD-1 Mice by intravenous administration of compound after 4 hr expressed as dose/gram; format: ADME, organism-based; settings: in vivo; outline: as §2
[20] = tested on: Mus musculus; experiment: Distribution of Radioactivity in thymus of CD-1 Mice by intravenous administration of compound after 5 minutes expressed as dose/gram; format: ADME, organism-based; settings: in vivo; outline: as §2
[21] = tested on: Mus musculus; experiment: Distribution of Radioactivity in spleen of CD-1 Mice by intravenous administration of compound after 1 day expressed as dose/gram; format: ADME, organism-based; settings: in vivo, 24 h; outline: as §2
[22] = tested on: Mus musculus; experiment: Distribution of Radioactivity in adrenals of CD-1 Mice by intravenous administration of compound after 1 hr expressed as dose/gram; format: ADME, organism-based, Adrenal gland; settings: in vivo; outline: as §1
[23] = tested on: Mus musculus; experiment: Distribution of Radioactivity in adrenals of CD-1 Mice by intravenous administration of compound after 5 minutes expressed as dose/gram; format: ADME, organism-based, Adrenal gland; settings: in vivo; outline: as §1
[24] = tested on: Mus musculus; experiment: Distribution of Radioactivity in blood of CD-1 Mice by intravenous administration of compound after 1 day expressed as dose/gram; format: ADME, organism-based; settings: in vivo, 24 h; outline: as §1
[25] = tested on: Mus musculus; experiment: Distribution of Radioactivity in blood of CD-1 Mice by intravenous administration of compound after 1 hr expressed as dose/gram; format: ADME, organism-based; settings: in vivo; outline: as §1
[26] = tested on: Mus musculus; experiment: Distribution of Radioactivity in blood of CD-1 Mice by intravenous administration of compound after 4 hour expressed as dose/gram; format: ADME, organism-based; settings: in vivo; outline: as §1
[27] = tested on: Rattus norvegicus; experiment: Distribution of Radioactivity in small intestine of Fisher 344 Rats by intravenous administration of compound after 4 hour expressed as dose/gram; format: ADME, organism-based; settings: in vivo
Outline: (§3)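 Female Fischer 344 rats, 10-12 weeks old (170-200 g), food and water ad libitum; four rats per time point. About 6.3 μCi given in 0.05 mL saline (pH 7.4, filtered) by lateral tail vein under ether anesthesia. Tissues sampled at 5 min, 1 h, 4 h or 1 day. %ID/g computed from injectate standards; mean and range given.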

[28] = tested on: Rattus norvegicus; experiment: Distribution of Radioactivity in spleen of Fisher 344 Rats by intravenous administration of compound after 5 minutes expressed as dose/gram; format: ADME, organism-based; settings: in vivo; outline: as §3
[29] = tested on: Rattus norvegicus; experiment: Distribution of Radioactivity in stomach of Fisher 344 Rats by intravenous administration of compound after 1 day expressed as dose/gram; format: ADME, organism-based; settings: in vivo, 24 h; outline: as §3
[30] = tested on: Rattus norvegicus; experiment: Distribution of Radioactivity in stomach of Fisher 344 Rats by intravenous administration of compound after 5 minutes expressed as dose/gram; format: ADME, organism-based; settings: in vivo; outline: as §3
[31] = tested on: Rattus norvegicus; experiment: Distribution of Radioactivity in thymus of Fisher 344 Rats by intravenous administration of compound after 4 hour expressed as dose/gram; format: ADME, organism-based; settings: in vivo; outline: as §3
[32] = tested on: Rattus norvegicus; experiment: Distribution of Radioactivity in thymus of Fisher 344 Rats by intravenous administration of compound after 5 minutes expressed as dose/gram; format: ADME, organism-based; settings: in vivo; outline: as §3
[33] = tested on: Rattus norvegicus; experiment: Distribution of Radioactivity in adrenals of Fisher 344 Rats by intravenous administration of compound after 5 minutes expressed as dose/gram; format: ADME, organism-based, Adrenal gland; settings: in vivo
Outline: (§4)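 Female Fischer 344 rats, 10-12 weeks old (170-200 g), fed and watered ad libitum; four rats per time point. Each received ~6.3 μCi in 0.05 mL saline (pH 7.4, filtered), given by lateral tail vein under ether anesthesia. Tissues taken at 5 min, 1 h, 4 h and 1 day. Injectate standards used; values as mean % injected dose/g with range.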

[34] = tested on: Rattus norvegicus; experiment: Distribution of Radioactivity in kidneys of Fisher 344 Rats by intravenous administration of compound after 1 hour expressed as dose/gram; format: ADME, organism-based, Kidney; settings: in vivo; outline: as §4
[35] = tested on: Rattus norvegicus; experiment: Distribution of Radioactivity in pancreas of Fisher 344 Rats by intravenous administration of compound after 4 hour expressed as dose/gram; format: ADME, organism-based; settings: in vivo; outline: as §4
[36] = tested on: Rattus norvegicus; experiment: Distribution of Radioactivity in liver of Fisher 344 Rats by intravenous administration of compound after 4 hour expressed as dose/gram; format: ADME, organism-based; settings: in vivo; outline: as §4
[37] = tested on: Rattus norvegicus; experiment: Distribution of Radioactivity in liver of Fisher 344 Rats by intravenous administration of compound after 5 minutes expressed as dose/gram; format: ADME, organism-based; settings: in vivo; outline: as §4
[38] = tested on: Rattus norvegicus; experiment: Distribution of Radioactivity in adrenals of Fisher 344 Rats by intravenous administration of compound after 1 day expressed as dose/gram; format: ADME, organism-based, Adrenal gland; settings: in vivo, 24 h; outline: as §4

Substance: beta-[103,106Ru]Ruthenocenylalanine
- Injected [1]: 4.59%
- Injected [2]: 15.745%
- Injected [3]: 7.75%
- Injected [4]: 0.508%
- Injected [5]: 1.784%
- Injected [6]: 1.01%
- Injected [7]: 0.252%
- Injected [8]: 1.015%
- Injected [9]: 0.47%
- Injected [10]: 3.603%
- Injected [11]: 0.067%
- Injected [12]: 0.247%
- Injected [13]: 1.749%
- Injected [14]: 2.641%
- Injected [15]: 0.367%
- Injected [16]: 1.739%
- Injected [17]: 0.166%
- Injected [18]: 0.138%
- Injected [19]: 0.195%
- Injected [20]: 2.579%
- Injected [21]: 0.189%
- Injected [22]: 1.054%
- Injected [23]: 6.85%
- Injected [24]: 0.086%
- Injected [25]: 1.039%
- Injected [26]: 0.22%
- Injected [27]: 0.218%
- Injected [28]: 0.355%
- Injected [29]: 0.023%
- Injected [30]: 0.243%
- Injected [31]: 0.035%
- Injected [32]: 0.335%
- Injected [33]: 0.275%
- Injected [34]: 2.717%
- Injected [35]: 0.044%
- Injected [36]: 0.278%
- Injected [37]: 2.844%
- Injected [38]: 0.044%
